We go through seven compounds from PMC5553891 (Neurochemistry international, 2013).

Assay [1] deals with T1, dSERT (Drosophila melanogaster, UniProt P51905).
T1 sequence (P51905 1-622): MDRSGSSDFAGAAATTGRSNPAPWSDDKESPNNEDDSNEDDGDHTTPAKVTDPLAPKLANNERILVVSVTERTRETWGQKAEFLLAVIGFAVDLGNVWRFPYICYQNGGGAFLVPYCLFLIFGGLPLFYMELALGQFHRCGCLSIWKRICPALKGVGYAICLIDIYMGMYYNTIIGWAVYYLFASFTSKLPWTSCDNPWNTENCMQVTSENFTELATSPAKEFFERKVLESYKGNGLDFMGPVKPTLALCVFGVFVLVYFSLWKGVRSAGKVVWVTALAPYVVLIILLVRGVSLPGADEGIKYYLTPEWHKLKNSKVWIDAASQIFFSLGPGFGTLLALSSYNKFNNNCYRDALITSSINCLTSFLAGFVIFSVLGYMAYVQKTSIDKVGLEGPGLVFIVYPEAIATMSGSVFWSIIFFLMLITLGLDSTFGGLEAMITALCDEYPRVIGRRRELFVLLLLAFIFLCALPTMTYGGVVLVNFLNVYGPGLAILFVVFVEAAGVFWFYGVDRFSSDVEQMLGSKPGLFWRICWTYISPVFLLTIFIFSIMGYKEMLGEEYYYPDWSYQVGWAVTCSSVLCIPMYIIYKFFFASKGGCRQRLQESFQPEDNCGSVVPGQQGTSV
The assay is described as follows: two-electrode voltage clamp of 5-HT-induced current in Xenopus oocytes. It counts as cell-based. Conditions: 10 μM 5-HT, ND96, −50 mV, room temperature. (In general: In two-electrode clamp one electrode senses voltage and the other passes current.)

Assay [2] addresses T1, dSERT. The assay is described as follows: inhibition of [3H]5-HT uptake in Xenopus oocytes. It is filed as cell-based. An outline of the steps: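 Xenopus oocytes: defolliculated in collagenase A, kept at 18°C in supplemented ND96, injected with 50 ng dSERT cRNA, used 2–4 days later. Uptake ran 20 min in ND96 with 200 nM [3H]5-HT plus increasing competitor. Stopped by removal and six ND96 washes; SDS-solubilised at 60°C, 2 h; scintillation counted. Uninjected same-batch oocytes subtracted; normalised to no-drug control; one-site competition fit.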

Where [3] appears, read: read-out: Ki (μM ± SEM) / dSERT, 200 nM [3H]5-HT, 20 min, ND96.

Like-named read-outs stand apart in the source and are kept apart here.

On to `CCN(CC)Cc1cc(Nc2ccnc3cc(Cl)ccc23)ccc1O` [Amodiaquin], for which the “% inhibition of I5HT at 100 μM” value in assay [1] was “amodiaquin, which did not impact 5-HT uptake, was as affective as quinine”.

Regarding `CCN(CC)CCCC(C)Nc1ccnc2cc(Cl)ccc12` (stereo not shown) [Chloroquine], the “% inhibition of I5HT at 100 μM” value in assay [1] is “quinidine > cinchonine > quinacrine > chloroquine > quinine = amodiaquin = cinchonidine”.

Turning to `C=C[C@H]1CN2CC[C@H]1C[C@H]2[C@H](O)c1ccnc2ccccc12` [Cinchonidine], the Ki in assay [2] (setting [3]) came to 330 ± 19 µM.

Regarding `C=C[C@H]1C[N@@]2CC[C@H]1C[C@@H]2[C@@H](O)c1ccnc2ccccc12` [Cinchonine], in assay [2] (setting [3]), the Ki stood at 6.4 ± 0.05 µM.

In the case of `C=C[C@H]1C[N@@]2CC[C@H]1C[C@@H]2[C@@H](O)c1ccnc2ccc(OC)cc12` [Quinidine], the Ki in assay [2] was 1.8 ± 0.11 µM.

`C=C[C@H]1C[N@@]2CC[C@H]1C[C@H]2[C@H](O)c1ccnc2ccc(OC)cc12` [Quinine]: the Ki in assay [2] came to 102 ± 24 µM.

In the case of `CCN(CC)CCCC(C)Nc1c2ccc(Cl)cc2nc2ccc(OC)cc12` (stereo not shown) [quinacrine], in assay [1], the “% inhibition of I5HT at 100 μM” value is reported as “quinidine > cinchonine > quinacrine > chloroquine > quinine = amodiaquin = cinchonidine”.
